APP 5'UTR act = activators of APP 5'UTR luciferase reporter, primary screen, SH-SY5Y cells; SH-SY5Y APP 5'UTR luciferase reporter, luminescence; zero percent = DMSO vehicle wells; AID 1276, 2008; actives 1% (n = 190,000); activation, % at 2 µM;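 active means activation above a set limit, based on mean plus 3 SD of controls, cut at about 140% in these data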
NF-kB neuron act = activators of NF-kB expression in neurons, primary screen, cell-based, HTS; actives 1.6% (n = 190,000); fold change at 12.5 µM; human neuronal cells, NF-kB reporter expression; stronger effect = higher value; in the data active means fold change above about 3.3
STAT1 act-1 = STAT1 signaling activators, primary screen, cell-based, HTS, luciferase reporter | AID 932, 2007 | actives 2.6% (n = 200,000) | activation (% of control), % at 5.5 µM | NIH 3T3 STAT1-luciferase reporter, IFN-gamma, luminescence; 100% = IFN-gamma alone, no compound;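 active means activation above the screen-wide mean activation plus 3 SD, cut at about 130% in these data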
STAT1 blocker = STAT1 signaling inhibitors, primary screen, cell-based, HTS, luciferase reporter; NIH 3T3 STAT1-luciferase reporter, IFN-gamma, luminescence; inhibition, % at 5.5 µM; actives 0.35% (n = 200,000); AID 920, 2007;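 active means inhibition above a set limit, the mean inhibition across all tested compounds plus 3 SD, cut at about 34% in these data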
STAT3 act-1 = IL-6 driven STAT3 reporter potentiators, primary screen, U3A cells, luciferase, luminescence, MLSCN library; IL-6 STAT3-luciferase reporter; 100% = signal with IL-6 EC80 alone; activation (% of control), % at 5.6 µM; actives 0.91% (n = 190,000);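 active means activation above the screen-wide mean of compound activation plus 3 SD, cut at about 130% in these data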
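Material: human U3A cells carrying STAT3-luciferase construct. Measured by: reporter luminescence signal. Timing: compound 1 h, then IL-6 6 h at 37 °C.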
Pf gamet viab = late stage P. falciparum gametocyte viability inhibitors, primary screen, ATP luminescence, HTS; AID 743093, 2013; actives 0.065% (n = 150,000); P. falciparum stage V gametocytes, 24 h; inhibition, % at 10.9 µM;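 active means inhibition above the mean plus 3 SD of compounds within the control limits, set per campaign, cut at about 38% in these data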
STAT3 act-2 = STAT3 reporter potentiators, retest of hits, confirmation, U3A cells, luciferase, luminescence; actives 64% (n = 1,200); potentiation (% of control), % at 5.7 µM; shares compounds with STAT3 act-1; AID 1267, 2008; IL-6 potentiation; U3A cells lack STAT1; 100 means same as IL-6 alone;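 active means percent activation of the STAT3 luciferase reporter above a set limit taken from the earlier primary screen, cut at about 130% in these data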
NFkB act 2 = NF-kB reporter activators in human cells, counter-screen for STAT3 activator project; shares compounds with STAT3 act-1; NF-kappaB reporter activation; activation (% of control), % at 5.7 µM; actives 11% (n = 1,200); AID 1309, 2008; in the data active means activation above about 120%;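 further: reporter induced by TNF-alpha stimulation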
STAT1 act-2 = STAT1 reporter activators, IFN-gamma induced, counter-screen for STAT3 activator project, cell-based, NIH 3T3, luciferase luminescence | actives 13% (n = 1,200) | NIH 3T3 STAT1-luciferase reporter | AID 1318, 2008 | activation (% of control), % at 5.7 µM | shares compounds with STAT3 act-1;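 active means activation above the solvent-only control well mean plus 3 SD, set per screening run, cut at about 120% in these data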
Numbers stand for hits; i = inactive; nt = no result given. A selection: hits, their analogues and other compounds. The true share with any hit is near 3.9%.

SMILES	APP 5'UTR act	NF-kB neuron act	STAT1 act-1	STAT1 blocker	STAT3 act-1	Pf gamet viab	STAT3 act-2	NFkB act 2	STAT1 act-2
COCCn1c(SCc2nc3ccccc3s2)nc2ccccc21	i	i	i	i	147	i	146	122	140
CC1CC(C)CN(C(=O)CSCC(=O)Nc2nc(-c3cccs3)cs2)C1 (stereo not given)	i	i	i	i	136.0	nt	i	i	i
Cc1ccc(C(=O)Nc2ccc(C(=O)N/N=C/c3c[nH]c4ccccc34)cc2)cc1	i	i	i	i	148	i	i	i	i
Cc1cn([C@H](C(=O)NCCCCCCCCCCC(=O)N2CCN(C(=O)OC(C)(C)C)CC2)[C@@H](C)O)nn1	nt	nt	nt	nt	nt	i	nt	nt	nt
COc1ccc(C(=O)NN(C)c2nc(-c3ccccc3)nnc2C(F)(F)F)cc1	i	i	i	i	i	i	nt	nt	nt
COc1ccc(-c2csc(N(C)C(=O)c3ccco3)n2)cc1	nt	nt	nt	nt	nt	i	nt	nt	nt
COc1ccc(C2CC(c3ccccc3)=NN2C(=O)CSc2nnnn2-c2cccc(C)c2)cc1 (stereo not given)	nt	nt	nt	nt	nt	i	nt	nt	nt
Cn1nc(-c2ccccc2)c2nc3ccccc3nc21	i	i	i	i	150	nt	140	i	i
CCOC(=O)/C(=C\c1ccccc1)NC(=O)c1ccccc1	nt	nt	nt	nt	nt	i	nt	nt	nt
Cc1cc(C)c2oc(-c3ccc(C)c(NC(=S)NC(=O)/C=C/c4ccco4)c3)nc2c1	i	i	i	i	151	i	146	i	i
Cc1cc(C(=O)COC(=O)c2ccccc2Br)c(C)n1CC1CCCO1 (stereo not given)	nt	nt	nt	nt	nt	i	nt	nt	nt
CCn1nnc(NC(=O)c2cccnc2)n1	i	i	i	i	i	nt	nt	nt	nt
CCOC(=O)c1[nH]c2ccccc2c1NC(=O)Nc1ccc(OC)cc1	i	i	i	i	141	i	143	i	i
CCOC(=O)Cc1cc(=O)[nH]c(/N=C(\N)Nc2ccc(C)cc2C)n1	i	i	i	i	136.0	i	i	i	i
CCOC(=O)c1sc(Nc2nc3c(F)cccc3s2)cc1C	i	i	i	i	145	i	150	134	i
CCOC(=O)c1nc2ccccc2s1	i	i	i	i	146.3	nt	146.7	i	133.5
O=C(C1CCCN(S(=O)(=O)c2cccc3cccnc23)C1)N1CCc2ccccc21 (stereo not given)	i	i	i	i	138	nt	135	i	i
O=C(COc1ccc2ccccc2c1)N/N=C/C1CC=CCC1 (stereo not given)	i	i	i	i	i	i	nt	nt	nt
CCOC(=O)Cc1csc(NC(=O)c2cc3c(s2)CCCC3)n1	i	i	i	i	i	i	nt	nt	nt
COc1ccccc1C(=O)Nc1cc2ccccc2oc1=O	i	i	i	i	184	nt	192	135	166
Cc1ccc2cccc(N=Cc3c(C)[nH]n(-c4ccccc4)c3=O)c2n1	i	i	i	i	137	i	135	i	i
O=C(Cc1cccs1)Nc1ccccn1	i	i	i	i	157	nt	137	i	i
O=C1C(C=NCc2ccco2)=C(O)c2ccccc21	i	i	i	i	141	nt	187	135	164
CC1=NN(C(=O)c2csc(C(C)C)c2)C(O)(C(F)(F)F)C1 (stereo not given)	i	i	i	i	i	i	nt	nt	nt
COc1ccc(/C=C/C(=O)c2cc(F)ccc2OC(=O)c2ccccc2OC)cc1OC	i	i	i	i	156	i	i	168	i
SMILES	APP 5'UTR act	NF-kB neuron act	STAT1 act-1	STAT1 blocker	STAT3 act-1	Pf gamet viab	STAT3 act-2	NFkB act 2	STAT1 act-2
O=C(CCCn1c(=O)oc2ccccc21)N1CCc2ccccc2C1	i	i	i	i	161	nt	152	i	i
COC(=O)c1cc2c(C)nn(-c3ccccc3)c2s1	i	i	i	i	158.2	i	139.2	i	i
Clc1ccc(/C=N/Nc2nnc(Cl)c3ccccc23)cc1	i	i	i	i	146	i	160	127	164
CCCSc1nnc(Sc2nnnn2-c2ccccc2)s1	i	i	i	i	178	i	147	i	i
O=C(CCl)Nc1cccc(-c2cnc3ccccc3n2)c1	nt	i	i	i	i	nt	nt	nt	nt
CC(=O)NCCCc1nc2ccccc2n1Cc1c(F)cccc1Cl	nt	nt	nt	nt	nt	i	nt	nt	nt
COc1ccc(C(=O)NN(C)c2nc(C(F)(F)F)nc3ccccc23)cc1	i	i	i	i	156	i	i	165	i
COc1ccc(O)c(-c2cc(-c3cccs3)[nH]n2)c1	i	i	i	i	144	i	i	i	i
COc1ccc(C(=O)Nn2c(SCC(=O)NC3CCCCC3)nc3ccccc3c2=O)cc1	i	i	i	i	i	i	nt	nt	nt
O=C(Nc1c(C(=O)O)[nH]c2ccccc12)NC1CCCCC1	i	i	i	i	164	i	159	i	i
COc1cc(/C=N/NC(=S)NC(C)C)ccc1OCC(=O)Nc1c(C)cc(C)cc1C	i	i	i	i	147	i	137	i	i
CCCCn1c(N)c(N(CCC(C)C)C(=O)COC(=O)c2ccccc2)c(=O)[nH]c1=O	i	i	i	i	143	nt	148	i	i
COC(=O)c1ccccc1NC1=C/C(=N\S(=O)(=O)c2cccs2)c2ccccc2C1=O	i	i	i	i	137	nt	i	i	i
COC(C)c1oc2c(C)c3oc(=O)cc(C)c3cc2c1C (stereo not given)	nt	nt	nt	nt	nt	i	nt	nt	nt
Cc1cc(OCc2nc(-c3cccs3)no2)cc(C)c1Cl	i	i	i	i	i	nt	nt	nt	nt
ClCc1csc(-c2ccccc2Cl)n1	i	i	i	i	i	i	nt	nt	nt
CCN(CC)CC(=O)Nc1nc(-c2ccc(Cl)cc2)cs1	i	i	i	i	i	i	nt	nt	nt
CCOC(=O)N1CCC(NC(=O)c2cc3c(-c4ccc(Cl)cc4)nn(C)c3s2)CC1	i	i	i	i	151.2	nt	i	i	i
Cc1ccc2cc(C#N)c(SCC(=O)NCc3ccco3)nc2c1	i	i	i	i	i	i	nt	nt	nt
c1ccc2c(c1)[nH]c1c(N3CCOCC3)ncnc12	i	i	i	i	139.8	i	134.0	i	i
COc1ccc(C(=O)Nn2c(SCC(=O)c3ccc(Cl)cc3)nc3ccccc3c2=O)cc1	i	i	i	i	i	i	nt	nt	nt
Cc1ccc2[nH]c(C(=O)O)c(NC(=O)CN3CCN(c4cccc(C)c4C)CC3)c2c1	i	i	i	i	147	i	i	i	i
